Source: ChEMBL document CHEMBL2034826, “Novel 1,2,4-triazole and imidazole derivatives of L-ascorbic and imino-ascorbic acid: synthesis, anti-HCV and antitumor activity evaluations” (Bioorg Med Chem, 2012)
In brackets after ≈: the same amount, converted by molar mass.

What was measured:
[1] = Cytostatic activity against mouse L1210/0 after 48 hrs by cell counting; format: functional; details: L1210/0, 48 h
In short: (§1)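 Suspension leukaemia cells in RPMI-1640 with 10% FBS, 2 mM L-glutamine, 0.075% NaHCO3. Seeded at 5–7.5 × 10^4 cells/well with compound and grown at 37 °C for 48 h (L1210) or 72 h (CEM). Cells counted by Coulter counter. IC50 is the concentration that reduces viable cell number by 50%.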

[2] = Cytotoxicity against human HuH5.2 cells after 72 hrs by MTS assay; format: cell-based, Huh-5-2
In short: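 Replicon-bearing Huh 5.2 cells treated in parallel with the antiviral plates using a four-step 1-to-5 dilution series for 72 h. Medium replaced with 5% MTS in phenol red-free medium for 1.5 h, absorbance read at 498 nm, and converted to percent of untreated controls. CC50 is the concentration that reduces metabolic activity by 50%, taken from the dose-response curve.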

CCRF-CEM [3] = experiment: Cytostatic activity against human CEM/0 after 72 hrs by cell counting; format: functional; in short: as §1
HeLa = experiment: Antiproliferative activity against human HeLa cells after 72 hrs by MTT assay; format: functional, cell-based
In short: (§2)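 Monolayer lines grown in DMEM with 10% FBS, 2 mM L-glutamine, penicillin/streptomycin, 37 °C, 5% CO2. Seeded at 3000–6000 cells/well by doubling time, then compound added as five 10-fold dilutions (1 × 10^-8 to 1 × 10^-4 M), DMSO ≤0.1%, for 72 h. MTT read-out converted to percentage growth versus untreated wells. IC50 from linear regression. Quadruplicate points, three experiments.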

SW-620 = experiment: Antiproliferative activity against human SW620 cells after 72 hrs by MTT assay; format: functional, cell-based; details: SW-620, 72 h; in short: as §2
HepG2 = experiment: Antiproliferative activity against human HepG2 cells after 72 hrs by MTT assay; format: functional, cell-based; details: HepG2, 72 h; in short: as §2
Hepatitis C virus = experiment: Antiviral activity against HCV genotype 1b infected in HuH 5.2 cells expressing 1389luc-ubi-neo/NS3-3' assessed as inhibition of viral replication after 72 hrs by luciferase reporter gene assay; format: functional, organism-based, Hepacivirus hominis; details: Huh-5-2, 72 h
In short: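 Huh 5.2 cells carrying the genotype 1b I389luc-ubi-neo/NS3-3'/5.1 replicon, seeded at 6500 cells/well in medium without Geneticin and left overnight. Four-step 1-to-5 compound dilutions, 72 h at 37 °C. Cells washed and lysed, then luciferase luminescence read and expressed as percent of untreated controls. EC50 and EC90 from the dose-response curve.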

WI-38 = experiment: Antiproliferative activity against human WI38 cells after 72 hrs by MTT assay; format: cell-based; details: WI-38, 72 h; in short: as §2
MCF7 = experiment: Antiproliferative activity against human MCF7 cells after 72 hrs by MTT assay; format: functional, cell-based; details: MCF7, 72 h; in short: as §2
MIA PaCa-2 = experiment: Antiproliferative activity against human MIAPaCa2 cells after 72 hrs by MTT assay; format: functional, cell-based; details: MIA PaCa-2, 72 h; in short: as §2
L1210 [4] = experiment: Ratio of ribavirin IC50 to compound IC50 for IMPDH in mouse L1210 cells; format: cell-based
CCRF-CEM [5] = experiment: Ratio of ribavirin IC50 to compound IC50 for IMPDH in human CEM cells; format: cell-based
[6] = Selectivity index, ratio of CC50 for human HuH5.2 cells to EC50 for HCV genotype 1b
[7] = (§3) Inhibition of IMPDH in human CEM cells assessed as […] after 20 to 60 mins; format: cell-based; details: CCRF-CEM
In short: (§4)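 Intact L1210 or CEM cells given [2,8-3H]hypoxanthine, which the cells convert to labelled IMP. IMPDH activity measured as 3H release, sampled at 20, 40 and 60 min with or without compound at varying concentrations. After centrifugation at 1100×g for 10 min, supernatant radioactivity counted. Free 3H before cell incubation was below 10% of added label.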

CCRF-CEM [8] = experiment: as §3; format: cell-based; in short: as §4
[9] = (§5) Inhibition of IMPDH in mouse L1210 cells assessed as […] after 20 to 60 mins; format: cell-based; in short: as §4
L1210 [10] = experiment: as §5; format: cell-based; in short: as §4

| SMILES | IC50 [1] | CC50 at 72 h [2] | IC50 (CCRF-CEM [3]) | IC50 (HeLa) | IC50 (SW-620) | IC50 (HepG2) | EC50 (Hepatitis C virus) | IC50 (WI-38) | IC50 (MCF7) | IC50 (MIA PaCa-2) | EC90 (Hepatitis C virus) | Ratio IC50 (L1210 [4]) | Ratio IC50 (CCRF-CEM [5]) | Ratio CC50/EC50 [6] | IC50 [7] | inhibition (CCRF-CEM [8]) | IC50 [9] | inhibition (L1210 [10]) |
| --- | --- | --- | --- | --- | --- | --- | --- | --- | --- | --- | --- | --- | --- | --- | --- | --- | --- | --- |
| COC(=O)c1ncn(C[C@H](O)[C@H]2OC(=O)C(OCc3ccccc3)=C2OCc2ccccc2)n1 | > 100 µM | > 100 µg/mL | > 100 µM | > 100 µM | > 100 µM | > 100 µM | 62.1 µg/mL (≈ 133 µM) | > 100 µM | > 100 µM | > 100 µM |  |  |  |  |  |  |  |  |
| NC(=O)c1ncn(CCC2(O)NC(=O)C(OCc3ccccc3)=C2OCc2ccccc2)n1 (stereo unspecified) | ≥ 500 µM | > 100 µg/mL | 445 µM | > 100 µM | > 100 µM | 66 µM | > 100 µg/mL | > 100 µM | 61 µM | > 100 µM | > 100 µg/mL |  |  |  |  |  |  |  |
| COC(=O)c1ncn(CCC2(O)NC(=O)C(OCc3ccccc3)=C2OCc2ccccc2)c1C(=O)OC (stereo unspecified) | 46 µM | > 100 µg/mL | 35 µM | 81 µM | > 100 µM | > 100 µM | 36.6 µg/mL (≈ 70.2 µM) | 52 µM | > 100 µM | 47 µM | 81.3 µg/mL (≈ 156 µM) |  |  |  |  |  |  |  |
| NC(=O)c1ncn(CCC2(O)NC(=O)C(OCc3ccccc3)=C2OCc2ccccc2)c1C(N)=O (stereo unspecified) | 198 µM | > 100 µg/mL | 154 µM | > 100 µM | > 100 µM | > 100 µM | > 100 µg/mL | 98 µM | > 100 µM | > 100 µM | > 100 µg/mL | 50 | 50 |  |  |  |  |  |
| COC(=O)c1ncn(CC=C2OC(=O)C(OCc3ccccc3)=C2OCc2ccccc2)n1 (mixture of isomers) | 103 µM | > 100 µg/mL | 44 µM | 97 µM | > 100 µM | 70 µM | 78.5 µg/mL | > 100 µM | 54 µM | 80 µM | > 100 µg/mL | 50 | 50 |  |  |  |  |  |
| COC(=O)c1ncn(CC=C2OC(=O)C(O)=C2O)n1 (mixture of isomers) | 370 µM | > 100 µg/mL | > 500 µM | > 100 µM | > 100 µM | > 100 µM | 61.3 µg/mL | > 100 µM | > 100 µM | > 100 µM |  |  |  |  |  |  |  |  |
| COC(=O)c1ncn(CC=C2OC(=O)C(OCc3ccccc3)=C2OCc2ccccc2)c1C(=O)OC (mixture of isomers) | 32 µM | 70.5 µg/mL | 10 µM | 34 µM | 49 µM | 55 µM | 13.3 µg/mL | > 100 µM | 52 µM | 33 µM | 22.7 µg/mL | 50 | 50 | 5.3 |  |  |  |  |
| N#Cc1ncn(C/C=C2\OC(=O)C(OCc3ccccc3)=C2OCc2ccccc2)c1C#N (mixture of isomers) | 21 µM | > 100 µg/mL | 7.3 µM | 59 µM | 73 µM | 92 µM | > 100 µg/mL | 73 µM | 63 µM | 36 µM | > 100 µg/mL |  |  |  |  |  |  |  |
| COc1cccc2c1C(=O)c1c(O)c3c(c(O)c1C2=O)C[C@@](O)(C(=O)CO)C[C@@H]3O[C@H]1C[C@H](N)[C@H](O)[C@H](C)O1 [DOXORUBICIN] | 1.3 µM |  | 0.39 µM |  | 0.04 µM | 0.05 µM |  | 0.04 µM |  | 0.03 µM |  |  |  |  |  |  |  |  |
| O=c1[nH]cc(F)c(=O)[nH]1 [FLUOROURACIL] |  |  |  | 14.9 µM | 6.68 µM | 56.2 µM |  | 24.7 µM | 66.9 µM | 11.7 µM |  |  |  |  |  |  |  |  |
| NC(=O)c1ncn([C@@H]2O[C@H](CO)[C@@H](O)[C@H]2O)n1 [RIBAVIRIN] | 22 µM |  | 63 µM |  |  |  |  |  |  |  |  |  |  |  | 1000 nM | Dose-dependent effect | 1000 nM | Dose-dependent effect |
